Measurements published in ChEMBL document CHEMBL4706565, “Anti-glioma effects of 2-aminothiophene-3-carboxamide derivatives, ANO1 channel blockers” (Eur J Med Chem, 2020).
Active and inactive are the calls of the source. The calls are words filed in the database; no cut-off is given here.

Assays:
[1] = test system: U-251; test: Inhibition of cell migration in human U251 cells at 5 uM incubated for 18 hrs by wound healing assay; assay type: functional, cell-based
Method in brief: (§1)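 U251 monolayer, 2.0×10^5 cells/well, plated overnight, then scratched and washed with PBS. Incubated 18 h in complete medium with compound (1, 5 or 10 μM). Wound area imaged before and after incubation; migration ratio taken from migrated area. One-way ANOVA.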

[2] = test system: U-251; test: Inhibition of cell migration in human U251 cells incubated for 18 hrs by wound healing assay; assay type: functional, cell-based; conditions: dose 1-10 µM; method in brief: as §1
[3] = target: T1, Anoctamin-1 (Mus musculus) (UniProt Q8BHY3); test: (§2) Inhibition of GFP-fused mouse ANO1 channel expressed in HEK293A cells assessed as inhibition of ATP-induced channel current amplitude at membrane potential of +80 mV by patch clamp electrophysiology assay; assay type: cell-based; conditions: HEK293-A
T1 sequence (whole entry): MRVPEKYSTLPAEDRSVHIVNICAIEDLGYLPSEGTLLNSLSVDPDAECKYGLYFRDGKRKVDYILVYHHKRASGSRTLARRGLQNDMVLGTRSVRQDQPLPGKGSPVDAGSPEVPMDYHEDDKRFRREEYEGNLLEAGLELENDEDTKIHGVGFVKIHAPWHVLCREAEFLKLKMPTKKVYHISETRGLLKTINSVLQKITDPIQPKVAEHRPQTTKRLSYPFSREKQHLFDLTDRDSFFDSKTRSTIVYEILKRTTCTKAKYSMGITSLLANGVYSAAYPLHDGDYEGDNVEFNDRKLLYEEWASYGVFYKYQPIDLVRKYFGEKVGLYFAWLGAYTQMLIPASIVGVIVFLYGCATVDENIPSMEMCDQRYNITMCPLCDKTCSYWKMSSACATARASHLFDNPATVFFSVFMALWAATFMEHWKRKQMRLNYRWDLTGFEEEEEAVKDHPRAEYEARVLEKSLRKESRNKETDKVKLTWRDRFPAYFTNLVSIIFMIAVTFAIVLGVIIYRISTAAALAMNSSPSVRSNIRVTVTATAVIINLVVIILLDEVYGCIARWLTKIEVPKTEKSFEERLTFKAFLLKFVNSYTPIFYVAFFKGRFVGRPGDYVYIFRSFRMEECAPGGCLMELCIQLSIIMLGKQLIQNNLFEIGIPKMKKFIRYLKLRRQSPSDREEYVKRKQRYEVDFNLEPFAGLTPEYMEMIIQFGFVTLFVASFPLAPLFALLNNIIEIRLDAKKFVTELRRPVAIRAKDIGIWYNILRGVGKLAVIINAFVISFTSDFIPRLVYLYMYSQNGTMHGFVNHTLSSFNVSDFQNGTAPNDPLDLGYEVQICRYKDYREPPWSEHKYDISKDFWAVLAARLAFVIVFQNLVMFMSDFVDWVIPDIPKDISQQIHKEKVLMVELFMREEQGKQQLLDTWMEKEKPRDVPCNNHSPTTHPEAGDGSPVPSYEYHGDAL
Method in brief: (§3)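 Whole-cell recording at room temperature in HEK293A cells transfected with GFP-mANO1, GFP-mANO2 or GFP-mTTYH1. 1 s ramps from +80 to -80 mV, holding potential -10 mV. For ANO1/ANO2: pipette CsCl 146 mM with Ca-EGTA-NMDG, pH 7.3; bath NaCl-based, pH 7.3. For TTYH1: Tris-aspartate pipette (pH 7.2) and Tris-HCl bath (pH 7.4), with […] and BaCl2 added to block K+ channels, and hypotonic (220 mOsm/kg) bath. Washout recordings assessed reversibility.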

[4] = target: T2, Anoctamin-1 (Mus musculus, UniProt Q8BHY3); test: as §2; assay type: cell-based, HEK293-A; method in brief: as §3
T2 sequence (Q8BHY3 whole entry): T1 sequence (whole entry)

[5] = target: T3, Anoctamin-1 (Homo sapiens, UniProt Q5XXA6); test: Inhibition of human ANO1 channel expressed in HEK293 cells incubated for 10 mins by FLIPR assay; assay type: cell-based
T3 sequence (Q5XXA6 whole entry): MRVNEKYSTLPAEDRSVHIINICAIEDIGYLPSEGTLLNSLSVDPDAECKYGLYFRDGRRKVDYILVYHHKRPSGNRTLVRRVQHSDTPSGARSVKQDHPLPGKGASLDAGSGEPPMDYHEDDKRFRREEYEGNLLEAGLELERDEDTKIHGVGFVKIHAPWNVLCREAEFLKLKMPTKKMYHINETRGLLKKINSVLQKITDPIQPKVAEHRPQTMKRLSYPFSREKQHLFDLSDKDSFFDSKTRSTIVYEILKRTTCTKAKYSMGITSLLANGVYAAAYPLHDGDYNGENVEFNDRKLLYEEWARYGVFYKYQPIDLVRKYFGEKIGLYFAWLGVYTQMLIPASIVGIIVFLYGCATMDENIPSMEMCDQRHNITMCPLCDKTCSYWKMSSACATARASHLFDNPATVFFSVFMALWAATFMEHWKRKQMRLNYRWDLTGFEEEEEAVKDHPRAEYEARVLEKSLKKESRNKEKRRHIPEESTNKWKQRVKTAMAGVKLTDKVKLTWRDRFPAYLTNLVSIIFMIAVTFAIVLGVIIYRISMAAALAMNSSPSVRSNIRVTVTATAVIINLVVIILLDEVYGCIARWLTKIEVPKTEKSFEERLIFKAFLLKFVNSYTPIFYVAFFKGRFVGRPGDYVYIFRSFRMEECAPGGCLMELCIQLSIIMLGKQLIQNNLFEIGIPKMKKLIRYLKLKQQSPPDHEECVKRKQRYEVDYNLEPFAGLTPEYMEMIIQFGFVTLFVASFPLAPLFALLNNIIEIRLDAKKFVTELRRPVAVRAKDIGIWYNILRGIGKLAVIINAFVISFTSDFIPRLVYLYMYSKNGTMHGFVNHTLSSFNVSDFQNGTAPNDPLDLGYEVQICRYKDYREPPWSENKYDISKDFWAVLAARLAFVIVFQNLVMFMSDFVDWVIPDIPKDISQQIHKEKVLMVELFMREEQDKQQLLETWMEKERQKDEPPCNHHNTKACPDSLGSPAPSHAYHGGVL
Method in brief: (§4)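 HEK293 cells expressing human ANO1, 50,000 cells/well, plated overnight. Loaded with FLIPR Red membrane-potential dye in HEPES-buffered saline (pH 7.4) for 40-60 min at room temperature. Compound added for 10 min at room temperature, final DMSO 0.5%.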

[6] = target: T1, Anoctamin-1 (Mus musculus); test: Inhibition of GFP-fused mouse ANO1 channel expressed in HEK293A cells assessed as inhibition of current amplitude at 10 uM at membrane potential of +80 mV by patch clamp electrophysiology assay; assay type: cell-based; conditions: HEK293-A; method in brief: as §3
[7] = target: T4, Anoctamin-1 (Homo sapiens) (UniProt Q5XXA6); test: Inhibition of human ANO1 channel expressed in HEK293 cells at 10 uM incubated for 10 mins by FLIPR assay relative to control; assay type: cell-based; method in brief: as §4
T4 sequence (whole entry): T3 sequence (Q5XXA6 whole entry)

[8] = test system: U-251; test: Inhibition of colony formation in human U251 cells at 3 uM incubated for 14 days by crystal violet dye based assay; assay type: functional, cell-based; conditions: time 14.0 day
Method in brief: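 U251 cells, 1.0×10^3 per well, treated with compound (1, 3 or 10 μM) for 2 weeks at 37 °C, 5% CO2. Colonies stained 24 h with crystal violet in methanol/formaldehyde/PBS, washed, extracted with 10% acetic acid and read at A570 nm. Compared against DMSO control.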

Row | SMILES | inhibition [1] | inhibition [2] | inhibition [3] | IC50 [4] | IC50 [5] | inhibition [6] | inhibition [7] | inhibition [8]
1 | NC(=O)c1c(NC(=S)NC(=O)c2ccc(Cl)cc2)sc2c1CCC2 | Active | Dose-dependent effect | Dose-dependent effect | 1750 nM | 2360 nM | 57.6% | 72.2% | Active
2 | CC(C)(C)C(=O)Nc1sc2c(c1C(N)=O)CCC(C(C)(C)C)C2 (stereo unspecified) | Active | Dose-dependent effect | Dose-dependent effect | 2560 nM | 3100 nM | 50.6% | 86.9% | Active
